Measured values published in ChEMBL document CHEMBL4229550, “An antimycobacterial pleuromutilin analogue effective against dormant bacilli” (Bioorg Med Chem, 2018).
Converted amounts (≈) assume the structure as drawn. The source made the active and inactive calls. No cut-off for these calls is given here.

Tests used:
Streptococcus salivarius [1] = experiment: Bactericidal activity against Streptococcus salivarius ATCC 6301 incubated for 24 hrs under aerobic condition by MABA; type: functional; settings: ATCC 6301, 24 h
Clostridioides difficile = experiment: Bactericidal activity against Clostridium difficile ATCC 700057 incubated for 24 hrs […] by MABA; type: functional; settings: ATCC 700057, 24 h
[2] = tested on: Mycolicibacterium smegmatis; experiment: Antibacterial activity against Mycobacterium smegmatis; type: functional
[3] = Selectivity index, ratio of IC50 for African green monkey Vero cells to MIC100 for replicating Mycobacterium tuberculosis H37Rv by MABA; type: toxicity; settings: read-out: Selectivity Index
Method in brief: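 Vero cells are cultured in EMEM with 10% FBS and exposed for 72 h to 0.78–200 µg/mL. Medium is switched to phenol-red-free EMEM, MTT is added, and formazan is read at 570 nm to give IC50. The selectivity index is Vero IC50 divided by the MABA MIC.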

Enterococcus faecalis [4] = experiment: Bactericidal activity against Enterococcus faecalis ATCC 19433 incubated for 24 hrs under aerobic condition by MABA; type: functional; settings: ATCC 19433, 24 h
Bacillus subtilis [5] = experiment: Antibacterial activity against Bacillus subtilis ATCC 6051 incubated for 24 hrs under aerobic condition by MABA; type: functional; settings: ATCC 6051, 24 h, read-out: MIC100
Method in brief: (§1)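 Mid-log cultures at OD 0.5 were exposed to serial dilutions under aerobic conditions at 37 °C for 24 h. Resazurin was then added from a 0.08% stock for 1 h. MIC100 was the lowest concentration where the dye stayed blue (pink means growth). Absorbance was also read at 570 and 600 nm.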

Staphylococcus aureus [6] = experiment: Bactericidal activity against Staphylococcus aureus BAA 2094 incubated for 24 hrs under aerobic condition by MABA; type: functional; settings: BAA 2094, 24 h
Staphylococcus aureus [7] = experiment: Antibacterial activity against Staphylococcus aureus BAA 2094 incubated for 24 hrs under aerobic condition by MABA; type: functional; settings: BAA 2094, 24 h, read-out: MIC100
Method in brief: (§2)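 Resazurin was then added from a 0.08% stock for 1 h. MIC100 was the lowest concentration where the dye stayed blue (pink means growth). Absorbance was also read at 570 and 600 nm.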

Enterococcus faecalis [8] = experiment: Antibacterial activity against Enterococcus faecalis ATCC 19433 incubated for 24 hrs under aerobic condition by MABA; type: functional; settings: ATCC 19433, 24 h, read-out: MIC100; method in brief: as §1
Streptococcus pneumoniae [9] = experiment: Bactericidal activity against Streptococcus pneumoniae ATCC 6301 incubated for 24 hrs under aerobic condition by MABA; type: functional; settings: ATCC 6301, 24 h
Escherichia coli [10] = experiment: Antibacterial activity against Escherichia coli ATCC 10798 incubated for 24 hrs under aerobic condition by MABA; type: functional; settings: ATCC 10798, 24 h, read-out: MIC100; method in brief: as §1
Staphylococcus aureus [11] = experiment: Bactericidal activity against Staphylococcus aureus BAA 44 incubated for 24 hrs under aerobic condition by MABA; type: functional; settings: BAA 44, 24 h
Staphylococcus aureus [12] = experiment: Antibacterial activity against Staphylococcus aureus ATCC 25923 incubated for 24 hrs under aerobic condition by MABA; type: functional; settings: ATCC 25923, 24 h, read-out: MIC100; method in brief: as §1
Staphylococcus aureus [13] = experiment: Bactericidal activity against Staphylococcus aureus incubated for 24 hrs under aerobic condition by MABA; type: functional
Streptococcus salivarius [14] = experiment: Antibacterial activity against Streptococcus salivarius […] incubated for 24 hrs under aerobic condition by MABA; type: functional; settings: read-out: MIC100; method in brief: as §2
[15] = tested on: Mycolicibacterium smegmatis; experiment: Bactericidal activity against Mycobacterium smegmatis ATCC 607 incubated for 48 hrs under aerobic condition by MABA; type: functional; settings: ATCC 607, 48 h
Staphylococcus aureus [16] = experiment: Bactericidal activity against Staphylococcus aureus ATCC 25923 incubated for 24 hrs under aerobic condition by MABA; type: functional; settings: ATCC 25923, 24 h
Enterococcus faecalis [17] = experiment: Antibacterial activity against Enterococcus faecalis ATCC 349 incubated for 24 hrs under aerobic condition by MABA; type: functional; settings: ATCC 349, 24 h, read-out: MIC100; method in brief: as §1
Staphylococcus aureus [18] = experiment: Antibacterial activity against Staphylococcus aureus incubated for 24 hrs under aerobic condition by MABA; type: functional; settings: read-out: MIC100; method in brief: as §2
Escherichia coli [19] = experiment: Inhibition of protein translation/transcription in Escherichia coli S30 cell extract at 0.1 ug/ml using circular DNA with pBESTluc after 60 mins by luciferase reporter gene assay; type: functional
Method in brief: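 Coupled transcription/translation used E. coli S30 extract, amino acid mix and premix, with the pBESTluc template carrying firefly luciferase under the tac promoter. Compounds were added in DMSO and reactions were started with DNA. Incubation was 60 min at 37 °C, stopped on ice, and luciferase was read after adding assay substrate.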

[20] = Half life in Sprague-Dawley rat liver microsomes at 500 ng/ml preincubated for 5 mins followed by NADPH addition by C-MS/MS analysis; type: ADME, microsome
Enterococcus faecalis [21] = experiment: Bactericidal activity against Enterococcus faecalis ATCC 349 incubated for 24 hrs under aerobic condition by MABA; type: functional; settings: ATCC 349, 24 h
Streptococcus pneumoniae [22] = experiment: Antibacterial activity against Streptococcus pneumoniae ATCC 6301 incubated for 24 hrs under aerobic condition by MABA; type: functional; settings: ATCC 6301, 24 h, read-out: MIC100; method in brief: as §1
[23] = tested on: Mycobacterium tuberculosis; experiment: Antibacterial activity against replicating Mycobacterium tuberculosis H37Rv incubated for 15 days under aerobic condition by MABA; type: functional; settings: 360 h, read-out: MIC100
Method in brief: (§3)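 Mtb H37Rv grown in 7H9/OADC at 37 °C with shaking to OD600 0.5. The 0.5-OD culture is exposed aerobically to serial dilutions for 15 days at 37 °C. Resazurin (0.02% stock) is then added for 4 h at 37 °C with shaking.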

Escherichia coli [24] = experiment: Bactericidal activity against Escherichia coli ATCC 10798 incubated for 24 hrs under aerobic condition by MABA; type: functional; settings: ATCC 10798, 24 h
Klebsiella pneumoniae [25] = experiment: Antibacterial activity against Klebsiella pneumoniae ATCC 12019 incubated for 24 hrs under aerobic condition by MABA; type: functional; settings: ATCC 12019, 24 h, read-out: MIC100; method in brief: as §1
Acinetobacter baumannii [26] = experiment: Bactericidal activity against Acinetobacter baumannii ATCC 19606 incubated for 24 hrs under aerobic condition by MABA; type: functional; settings: ATCC 19606 = CIP 70.34 = JCM 6841, 24 h
Staphylococcus aureus [27] = experiment: Antibacterial activity against Staphylococcus aureus BAA 1683 incubated for 24 hrs under aerobic condition by MABA; type: functional; settings: BAA 1683, 24 h, read-out: MIC100; method in brief: as §1
[28] = tested on: Mycobacterium tuberculosis; experiment: Bactericidal activity against replicating Mycobacterium tuberculosis H37Rv incubated for 15 days under aerobic condition by MABA; type: functional; settings: 360 h; method in brief: as §3
Staphylococcus aureus [29] = experiment: Bactericidal activity against Staphylococcus aureus BAA 1683 incubated for 24 hrs under aerobic condition by MABA; type: functional; settings: BAA 1683, 24 h
[30] = tested on: Mycolicibacterium smegmatis; experiment: Antibacterial activity against Mycobacterium smegmatis ATCC 607 incubated for 48 hrs under aerobic condition by MABA; type: functional; settings: ATCC 607, 48 h, read-out: MIC100
Method in brief: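 Mid-log culture at OD 0.5 was incubated with serial dilutions aerobically at 37 °C for 48 h. Resazurin was then added from a 0.08% stock for 1 h. MIC100 was the lowest concentration that stayed blue; absorbance was also read at 570/600 nm.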

Acinetobacter baumannii [31] = experiment: Antibacterial activity against Acinetobacter baumannii ATCC 19606 incubated for 24 hrs under aerobic condition by MABA; type: functional; settings: ATCC 19606 = CIP 70.34 = JCM 6841, 24 h, read-out: MIC100; method in brief: as §1
Staphylococcus aureus [32] = experiment: Antibacterial activity against Staphylococcus aureus BAA 44 incubated for 24 hrs under aerobic condition by MABA; type: functional; settings: BAA 44, 24 h, read-out: MIC100; method in brief: as §1
Bacillus subtilis [33] = experiment: Bactericidal activity against Bacillus subtilis ATCC 6051 incubated for 24 hrs under aerobic condition by MABA; type: functional; settings: ATCC 6051, 24 h
Klebsiella pneumoniae [34] = experiment: Bactericidal activity against Klebsiella pneumoniae ATCC 12019 incubated for 24 hrs under aerobic condition by MABA; type: functional; settings: ATCC 12019, 24 h
Vero = experiment: Cytotoxicity against African green monkey Vero cells assessed as reduction in cell viability after 72 hrs by MTT assay; type: cell-based; settings: Chlorocebus sabaeus
Method in brief: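 Vero cells were grown in complete EMEM with 10% FBS and exposed for 72 h to 0.78–200 µg/mL. The medium was then swapped for phenol-red-free EMEM and MTT was added. Formazan absorbance was read at 570 nm to give IC50.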

[35] = tested on: Mycobacterium tuberculosis; experiment: Bactericidal activity against non-replicating Mycobacterium tuberculosis CDC1551 expressing tdTomato infected in mouse J774A.1 cells at 2 times MIC after 48 hrs by UV-Visible spectroscopic method; type: functional, organism-based
Method in brief: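 J774A.1 macrophages are seeded at […] cells/well in DMEM and incubated overnight at 37 °C. They are infected with saline-washed Mtb CDC1551-tdTomato (10^6 bacteria, MOI ≈10), and extracellular bacteria are washed off with PBS. Treatment is at 2×MIC, with fluorescence emission read at 581 nm at 24, 48, 72 and 96 h. Survivors are confirmed by serial dilution and plating on 7H11.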

C=C[C@]1(C)C[C@@H](OC(=O)CSC(C)(C)CNC(=O)[C@H](N)C(C)C)[C@]2(C)[C@H](C)CC[C@]3(CCC(=O)[C@H]32)[C@@H](C)[C@@H]1O [VALNEMULIN]
MBC (Streptococcus salivarius [1]): > 25 µg/mL
MBC (Clostridioides difficile): 1.56 µg/mL (≈ 2.76 µM)
MIC [2]: 8 to 16 µg/mL (≈ 14.2 to 28.3 µM)
selectivity ratio [3]: 4.79
MBC (Enterococcus faecalis [4]): 12.5 µg/mL (≈ 22.1 µM)
MIC (Bacillus subtilis [5]): 12.5 µg/mL (≈ 22.1 µM)
MBC (Staphylococcus aureus [6]): > 25 µg/mL
MIC (Staphylococcus aureus [7]): > 25 µg/mL
MIC (Enterococcus faecalis [8]): 6.25 µg/mL (≈ 11.1 µM)
MBC (Streptococcus pneumoniae [9]): > 25 µg/mL
MIC (Escherichia coli [10]): 12.5 µg/mL (≈ 22.1 µM)
MBC (Staphylococcus aureus [11]): > 25 µg/mL
MIC (Staphylococcus aureus [12]): > 25 µg/mL
MBC (Staphylococcus aureus [13]): 0.8 µg/mL (≈ 1.42 µM)
MIC (Streptococcus salivarius [14]): 0.4 µg/mL (≈ 0.708 µM)
MBC [15]: 25 µg/mL (≈ 44.3 µM)
MBC (Staphylococcus aureus [16]): > 25 µg/mL
MIC (Enterococcus faecalis [17]): > 25 µg/mL
MIC (Staphylococcus aureus [18]): 0.4 µg/mL (≈ 0.708 µM)
inhibition (Escherichia coli [19]): Active
t1/2 [20]: 10 min
MBC (Enterococcus faecalis [21]): > 25 µg/mL
MIC (Streptococcus pneumoniae [22]): 12.5 µg/mL (≈ 22.1 µM)
MIC [23]: 3.13 µg/mL (≈ 5.54 µM)
MBC (Escherichia coli [24]): > 25 µg/mL
MIC (Klebsiella pneumoniae [25]): 12.5 µg/mL (≈ 22.1 µM)
MBC (Acinetobacter baumannii [26]): 6.25 µg/mL (≈ 11.1 µM)
MIC (Staphylococcus aureus [27]): > 25 µg/mL
MBC [28]: 6.25 µg/mL (≈ 11.1 µM)
MBC (Staphylococcus aureus [29]): > 25 µg/mL
MIC [30]: 12.5 µg/mL (≈ 22.1 µM)
MIC (Acinetobacter baumannii [31]): 4.69 µg/mL (≈ 8.3 µM)
MIC (Staphylococcus aureus [32]): > 25 µg/mL
MBC (Bacillus subtilis [33]): 25 µg/mL (≈ 44.3 µM)
MBC (Klebsiella pneumoniae [34]): 25 µg/mL (≈ 44.3 µM)

CO[C@H]1/C=C/O[C@@]2(C)Oc3c(C)c(O)c4c(O)c(c(/C=N/N5CCN(C)CC5)c(O)c4c3C2=O)NC(=O)/C(C)=C\C=C\[C@H](C)[C@H](O)[C@@H](C)[C@@H](O)[C@@H](C)[C@H](OC(C)=O)[C@@H]1C [RIFAMPIN]
MBC (Streptococcus salivarius [1]): > 25 µg/mL
MBC (Clostridioides difficile): 0.78 µg/mL (≈ 0.948 µM)
MBC (Enterococcus faecalis [4]): 1.56 µg/mL (≈ 1.9 µM)
IC50 (Vero): > 200 µg/mL
MIC (Bacillus subtilis [5]): 0.3 µg/mL (≈ 0.365 µM)
MBC (Staphylococcus aureus [6]): 0.2 µg/mL (≈ 0.243 µM)
MIC (Enterococcus faecalis [8]): 0.78 µg/mL (≈ 0.948 µM)
MBC (Streptococcus pneumoniae [9]): > 25 µg/mL
MIC (Escherichia coli [10]): 3.13 µg/mL (≈ 3.8 µM)
MBC (Staphylococcus aureus [11]): 25 µg/mL (≈ 30.4 µM)
MIC (Staphylococcus aureus [12]): > 25 µg/mL
MBC (Staphylococcus aureus [13]): 0.4 µg/mL (≈ 0.486 µM)
MBC [15]: > 25 µg/mL
MBC (Staphylococcus aureus [16]): > 25 µg/mL
MIC (Enterococcus faecalis [17]): > 25 µg/mL
MBC (Enterococcus faecalis [21]): > 25 µg/mL
MIC (Streptococcus pneumoniae [22]): 25 µg/mL (≈ 30.4 µM)
MBC (Escherichia coli [24]): 25 µg/mL (≈ 30.4 µM)
MIC (Klebsiella pneumoniae [25]): 1.56 µg/mL (≈ 1.9 µM)
MBC (Acinetobacter baumannii [26]): 3.13 µg/mL (≈ 3.8 µM)
MIC (Staphylococcus aureus [27]): 0.15 µg/mL (≈ 0.182 µM)
MBC [28]: 0.01 µg/mL (≈ 0.0122 µM)
MBC (Staphylococcus aureus [29]): 0.2 µg/mL (≈ 0.243 µM)
MIC [30]: > 25 µg/mL
MIC (Acinetobacter baumannii [31]): 2.35 µg/mL (≈ 2.86 µM)
Activity [35]: Active
MIC (Staphylococcus aureus [32]): 6.25 µg/mL (≈ 7.59 µM)
MBC (Bacillus subtilis [33]): 0.4 µg/mL (≈ 0.486 µM)
MBC (Klebsiella pneumoniae [34]): 3.13 µg/mL (≈ 3.8 µM)
